Measurements as given in ChEMBL document CHEMBL1152782, “Rational modification of a candidate cancer drug for use against Chagas disease” (J Med Chem, 2009).
Activity calls are given as the source filed them. The rule behind the calls is not given here.

Legend:
[1] = Ratio of IC50 for rat recombinant protein farnesyltransferase to EC50 for Trypanosoma cruzi Tulahuen expressing beta-galactosidase
[2] = Inhibition of rat recombinant protein farnesyltransferase expressed in Sf9 cells by [3H]-scintillation proximity assay
Trypanosoma cruzi [3] = experiment: Antitrypanosomal activity against Trypanosoma cruzi Tulahuen amastigotes expressing beta-galactosidase in mouse 3T3 fibroblast after 7 days by […]; format: functional, organism-based; settings: 168 h
[4] = target: Sterol 14-alpha demethylase (Trypanosoma cruzi (strain CL Brener)) (UniProt Q7Z1V1); experiment: Inhibition of Trypanosoma cruzi recombinant sterol 14-alpha-demethylase assessed as drug/enzyme molar ratio required to produce 50 percent decrease in turnover number
Sterol 14-alpha demethylase (Trypanosoma cruzi (strain CL Brener)), sequence (Q7Z1V1 whole entry, looked up): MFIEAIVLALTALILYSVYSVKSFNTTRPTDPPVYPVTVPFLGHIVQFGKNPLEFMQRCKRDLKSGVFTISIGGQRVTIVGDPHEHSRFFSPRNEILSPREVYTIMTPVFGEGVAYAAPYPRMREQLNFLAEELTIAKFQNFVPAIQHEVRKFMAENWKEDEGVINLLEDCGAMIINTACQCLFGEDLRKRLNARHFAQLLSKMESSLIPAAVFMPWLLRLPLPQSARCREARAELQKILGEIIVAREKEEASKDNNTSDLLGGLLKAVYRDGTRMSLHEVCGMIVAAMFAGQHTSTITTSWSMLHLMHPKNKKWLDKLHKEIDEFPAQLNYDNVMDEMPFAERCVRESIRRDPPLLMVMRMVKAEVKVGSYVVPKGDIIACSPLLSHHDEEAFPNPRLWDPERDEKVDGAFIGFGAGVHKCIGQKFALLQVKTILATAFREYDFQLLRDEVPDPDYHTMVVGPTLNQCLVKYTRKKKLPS

[5] = Terminal half life in po dosed human administered twice a day; format: ADME, organism-based; settings: in vivo, read-out: beta t1/2 (converted)
[6] = target: T1, Lanosterol 14-alpha demethylase (Homo sapiens, UniProt Q16850); experiment: Inhibition of human sterol 14-alpha-demethylase assessed as drug/enzyme molar ratio required to produce 50 percent decrease in turnover number
T1 sequence (Q16850 whole entry): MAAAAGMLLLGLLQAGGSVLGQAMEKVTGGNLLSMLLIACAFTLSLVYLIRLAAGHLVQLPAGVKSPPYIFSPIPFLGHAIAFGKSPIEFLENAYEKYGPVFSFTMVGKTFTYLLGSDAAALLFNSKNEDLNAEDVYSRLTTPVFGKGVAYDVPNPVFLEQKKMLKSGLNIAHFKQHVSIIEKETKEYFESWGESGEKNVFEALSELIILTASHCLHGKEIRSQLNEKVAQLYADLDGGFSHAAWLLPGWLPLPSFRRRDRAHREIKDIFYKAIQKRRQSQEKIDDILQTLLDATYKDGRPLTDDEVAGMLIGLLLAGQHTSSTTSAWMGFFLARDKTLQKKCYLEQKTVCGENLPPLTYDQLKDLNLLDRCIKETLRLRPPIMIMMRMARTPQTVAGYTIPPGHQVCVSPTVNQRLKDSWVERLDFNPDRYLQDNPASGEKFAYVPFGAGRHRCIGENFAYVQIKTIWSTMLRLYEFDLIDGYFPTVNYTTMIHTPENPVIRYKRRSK

Trypanosoma cruzi [7] = experiment: (§1) Antitrypanosomal activity against Trypanosoma cruzi Tulahuen trypomastigotes infected in BALB/c mouse assessed as suppression of parasitemia at 100 mg/kg, po twice a day after 7 days of infection for 8 to 13 days and 50 mg/kg, po for 14 to 27 days measured weekly for 8 weeks by microscopy; format: functional, organism-based
In short: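 Female BALB/c mice, 7–8 weeks old, infected s.c. with 5×10^3 Tulahuen trypomastigotes; parasitemic by day 7. From day 8, groups of 5–6 were gavaged 100 mg/kg twice daily (days 8–13), then 50 mg/kg twice daily (days 14–27), in 20% w/v hydroxypropyl-β-cyclodextrin. Parasitemia read in 5 μL tail blood over 50 high-power fields. Day-103 cardiac blood cultured at 28 °C, checked weekly for 8 weeks.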

Cytochrome P450 3A4 = Cytochrome P450 3A4 (Homo sapiens, UniProt P08684); experiment: Inhibition of human recombinant CYP3A4; format: ADME
Cytochrome P450 3A4, sequence (P08684 whole entry): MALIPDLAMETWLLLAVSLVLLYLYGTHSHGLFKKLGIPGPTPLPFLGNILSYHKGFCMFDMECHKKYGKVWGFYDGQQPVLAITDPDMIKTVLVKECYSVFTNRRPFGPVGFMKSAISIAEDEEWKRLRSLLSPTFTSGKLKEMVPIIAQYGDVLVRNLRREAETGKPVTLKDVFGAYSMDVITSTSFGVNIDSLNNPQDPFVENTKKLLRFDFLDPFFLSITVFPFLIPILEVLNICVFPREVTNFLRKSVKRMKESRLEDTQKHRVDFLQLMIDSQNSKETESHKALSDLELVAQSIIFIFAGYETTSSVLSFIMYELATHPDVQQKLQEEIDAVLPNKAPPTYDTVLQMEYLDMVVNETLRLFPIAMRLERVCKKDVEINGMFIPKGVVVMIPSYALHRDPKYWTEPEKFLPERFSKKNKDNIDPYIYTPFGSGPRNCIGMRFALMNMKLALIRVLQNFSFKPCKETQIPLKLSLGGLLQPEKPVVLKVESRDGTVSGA

[8] = Cmax in BALB/c mouse at 50 mg/kg, po; format: ADME, organism-based; design: dose 50 mg/kg, route oral; settings: in vivo
In short: (§2)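 Single oral gavage dose of 50 mg/kg, suspended at 10 mg/ml in 20% (w/v) hydroxypropyl beta-cyclodextrin, to uninfected female BALB/c mice (7–8 weeks, ~20 g); timed tail blood, plasma extracted with acetonitrile using an internal standard, quantified by reversed-phase LC-MS (electrospray ion trap); three mice averaged.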

Trypanosoma cruzi [9] = experiment: as §1, with “parasitemia in blood culture” for “parasitemia”, “after 100 days” for “weekly for 8 weeks”; format: functional, organism-based
In short: (§3)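 Female BALB/c mice (7–8 weeks) infected subcutaneously with 5×10^3 Tulahuen trypomastigotes; oral gavage from day 8, groups of 5–6, for 20 days. Benznidazole 100 mg/kg once daily days 8–27; test agents 100 mg/kg twice daily days 8–13 then 50 mg/kg twice daily days 14–27; vehicle 20% hydroxypropyl beta-cyclodextrin twice daily. Parasitemia counted in 5 μL tail blood over 50 high-powered fields.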

[10] = Elimination half life in BALB/c mouse at 50 mg/kg, po; format: ADME, organism-based; design: dose 50 mg/kg, route oral; settings: in vivo, read-out: beta t1/2 (converted); in short: as §2
Mus musculus = experiment: Toxicity in BALB/c mouse at 50 mg/kg, po administered twice a day; format: organism-based; design: dose 50 mg/kg, route oral; settings: in vivo
In short: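 Infected female BALB/c mice given oral gavage in 20% hydroxypropyl beta-cyclodextrin, 100 mg/kg twice daily days 8–13 then 50 mg/kg twice daily days 14–27; monitored for weight loss and adverse effects.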

Trypanosoma cruzi [11] = experiment: Antitrypanosomal activity against Trypanosoma cruzi Tulahuen trypomastigotes infected in BALB/c mouse assessed as suppression of parasitemia at 100 mg/kg, po after 7 days of infection for 8 to 27 days measured weekly for 8 weeks by microscopy; format: functional, organism-based; design: dose 100 mg/kg; in short: as §3

Cn1cncc1[C@@](N)(c1ccc2ccccc2c1)c1ccc2c(c1)c(-c1cccc(Cl)c1)cc(=O)n2C
Ratio IC50/EC50 [1]: 0.4
IC50 [2]: 17 nM
EC50 (Trypanosoma cruzi [3]): 45 nM

Cn1cncc1[C@@](N)(c1ccc(Cl)cc1)c1ccc2c(c1)c(-c1cccc(Cl)c1)cc(=O)n2C [TIPIFARNIB]
Activity [4]: 0.48
half-life [5]: 960 min
IC50 [2]: 0.7 nM
Activity [6]: > 100
Activity (Trypanosoma cruzi [7]): inactive
EC50 (Trypanosoma cruzi [3]): 4 nM

Cn1cncc1[C@@](N)(c1ccc(Cl)cc1)c1ccc2c(c1)c(-c1cccc3ccccc13)cc(=O)n2C (racemic)
Activity [4]: 0.85
IC50 [2]: 485 nM
Activity [6]: > 100
EC50 (Trypanosoma cruzi [3]): 22 nM

Cc1c(Cl)cccc1-c1cc(=O)n(C)c2ccc([C@](N)(c3ccc(Cl)cc3)c3cncn3C)cc12 (racemic)
Ratio IC50/EC50 [1]: 14
Activity [4]: 0.65
IC50 (Cytochrome P450 3A4): 1300 nM
IC50 [2]: 294 nM
Activity [6]: > 100
EC50 (Trypanosoma cruzi [3]): 21 nM

Cn1cncc1[C@@](N)(c1ccc(Cl)cc1)c1ccc2c(c1)c(-c1ccccc1)cc(=O)n2C
Ratio IC50/EC50 [1]: 0.3
IC50 [2]: 4 nM
EC50 (Trypanosoma cruzi [3]): 12 nM

CC(=O)N1CCN(c2ccc(OCC3COC(Cn4ccnc4)(c4ccc(Cl)cc4Cl)O3)cc2)CC1 (configuration not stated) [KETOCONAZOLE]
Activity [4]: 0.75
Activity [6]: 2.3
EC50 (Trypanosoma cruzi [3]): 0.3 nM

Cc1cc([C@@](N)(c2ccc3c(c2)c(-c2cccc(Cl)c2)cc(=O)n3C)c2cncn2C)ccc1Cl (racemic)
Ratio IC50/EC50 [1]: 0.6
IC50 [2]: 13 nM
EC50 (Trypanosoma cruzi [3]): 23 nM

CO[C@](c1ccc(Cl)cc1)(c1ccc2c(c1)c(-c1cccc(Cl)c1C)cc(=O)n2C)c1cncn1C (racemic)
Ratio IC50/EC50 [1]: > 8300
Cmax [8]: 5 µM
Activity [4]: 0.62
IC50 (Cytochrome P450 3A4): 870 nM
Activity (Trypanosoma cruzi [9]): Active
half-life [10]: 240 min
IC50 [2]: > 5000 nM
Activity (Mus musculus): Non-toxic
Activity [6]: 48
Activity (Trypanosoma cruzi [11]): Active
Activity (Trypanosoma cruzi [7]): Active
EC50 (Trypanosoma cruzi [3]): 0.6 nM

Cc1ccccc1-c1cc(=O)n(C)c2ccc([C@](N)(c3ccc(Cl)cc3)c3cncn3C)cc12 (racemic)
Ratio IC50/EC50 [1]: 13
IC50 (Cytochrome P450 3A4): 1350 nM
IC50 [2]: 300 nM
EC50 (Trypanosoma cruzi [3]): 23 nM

CC[C@@H]([C@H](C)O)n1ncn(-c2ccc(N3CCN(c4ccc(OC[C@@H]5CO[C@@](Cn6cncn6)(c6ccc(F)cc6F)C5)cc4)CC3)cc2)c1=O [POSACONAZOLE]
EC50 (Trypanosoma cruzi [3]): 0.3 nM

Cn1cncc1[C@](N)(c1ccc(Cl)cc1)c1ccc2c(c1)c(-c1cccc(Cl)c1)cc(=O)n2C [(S)-TIPIFARNIB]
Activity [4]: 0.74
Activity [6]: > 100
